Screening data as filed in PubChem.
The list is not random: actives were taken first. Their share in the collection is about 1.6%.
Bfl-1 A1 inh: inhibitors of the anti-apoptotic protein A1, read as caspase activation. MEF A1-2A-BIM cells, Caspase-Glo 3/7 luminescence, 3 h; percent of clofoctol response, vehicle zero. caspase activation, % (test concentration not listed). 330,000 compounds, 0.066% hits;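 active = over half of replicate activation scores above 10%, or exactly half above 10 with the replicate mean above 10; inconclusive = replicate mean below 10 yet half the replicates above 10; inactive = over half of replicates below 10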
Vif inh: HIV Vif inhibition; inhibition, % at 7.49 µM; 340,000 compounds, 0.35% hits; AID 602346; HEK293T cells, Vif self-association by quenched fluorescence, imaging, 24 h; in the data active = inhibition above about 50%, passing the limit was not always enough; inconclusive = no clear call, values can overlap the other calls; inactive = below about 31%
SR-BI uptake up: SR-BI HDL lipid transfer activation; 320,000 compounds, 0.096% hits; CHO ldlA[mSR-BI] cells, DiI-HDL uptake fluorescence, 3 h; 100 = double the neutral-control signal; activation, % at 12.5 µM;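 active = mean replicate activation of at least 60% and every replicate at or above 60%; inconclusive = mean or all-replicate condition met, but not both; inactive = mean below 60% and not all replicates reaching 60%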;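 also: 0% = median plate neutral-control signal and 100% = twice that signal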
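Test system: SR-BI-overexpressing, LDLR-lacking CHO cells. Measured by: DiI fluorescence, bottom read. Medium: Ham's F12 with 0.5% BSA, HEPES 25 mM, pH 7.4. Timing: 3 h uptake period with compound, 37 °C.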
SR-BI HDL uptake: blocks mouse SR-BI lipid uptake from DiI-HDL. AID 488896. inhibition, % at 12.5 µM. 320,000 compounds, 0.96% hits. Q61009. ldlA[mSR-BI] CHO cells, DiI-HDL uptake fluorescence, 3 h;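 active = mean replicate inhibition of at least 70% and a set share of replicates each scoring 70 or more; inconclusive = meets just one of the two criteria; inactive = fails both criteria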;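 also: 0% = median of neutral control wells and 100% = median of positive control wells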
Target sequence (Q61009 whole entry, looked up): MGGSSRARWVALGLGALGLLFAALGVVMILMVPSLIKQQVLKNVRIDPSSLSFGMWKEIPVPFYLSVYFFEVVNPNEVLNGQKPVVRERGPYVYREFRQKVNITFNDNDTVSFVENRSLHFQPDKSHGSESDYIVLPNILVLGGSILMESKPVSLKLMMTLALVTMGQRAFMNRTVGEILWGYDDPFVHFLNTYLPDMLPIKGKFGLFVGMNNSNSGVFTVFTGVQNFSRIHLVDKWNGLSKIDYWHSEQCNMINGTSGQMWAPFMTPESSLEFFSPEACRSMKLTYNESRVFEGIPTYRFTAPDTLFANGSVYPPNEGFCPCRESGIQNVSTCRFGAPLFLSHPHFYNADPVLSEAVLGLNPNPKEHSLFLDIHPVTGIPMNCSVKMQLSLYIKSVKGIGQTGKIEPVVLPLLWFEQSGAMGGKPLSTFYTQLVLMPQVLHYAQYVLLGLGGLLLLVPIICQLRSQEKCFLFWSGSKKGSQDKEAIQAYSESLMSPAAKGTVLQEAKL
H9c2 TAG inh: reduces triacylglycerol accumulation in H9c2 cells; Nile Red lipid (TAG) fluorescence; cells loaded with 200 µM oleic acid; inhibition, % at 12.5 µM; 230,000 compounds, 0.66% hits;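 active = pattern-corrected inhibition of lipid staining of at least 50% with the nuclear-stain viability signal not falling by more than 50%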;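 also: 0% = DMSO wells and 100% = triacsin C control wells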
DiI quencher: DiI fluorescence quenching in cell-free counter-screen | cell-free DiI-HDL fluorescence quenching, 30 min | AC50, µM (titrated, usually from 35 µM), without a hit: at the top dose activity change, negative = quenching | 470 compounds, 20% hits | shares compounds with SR-BI HDL uptake;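 active = quenching, a falling signal, with AC50 below a set limit tied to the top valid dose, actives reach about 32 µM in these data; inconclusive = no clear call, values can overlap the other calls; inactive = rising signal, and the rest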
The depositor's hits bear a star; u = inconclusive; x = not tested or not shown.

SMILES	Bfl-1 A1 inh	Vif inh	SR-BI uptake up	SR-BI HDL uptake	H9c2 TAG inh	others
C=C1C(=O)O[C@@H]2C[C@@H](C)[C@@H]3C4OC4C(=O)[C@@]3(C)[C@@H](O)[C@H]12 (stereo partly specified)	0	41*	16	-16	111*
N=C1c2ccccc2CN1NC(=O)C1CC1	1	2	66*	-66	x
COc1ccc(C(CC(=O)c2ccc3c(c2)OCO3)c2c(O)c3ccccc3oc2=O)cc1OC (stereo unspecified)	x	-4	x	x	-6
COc1cc(O)c(C(=O)O)c(-c2cc(O)c(O)cc2C)c1	0	8	23	-23	x
COC(=O)C1=C(c2ccccc2OCc2ccccc2)C[C@@H]2CC[C@H]1N2C(=O)NCc1ccc(C(C)(C)C)cc1	1	0	-8	8	31
CCn1c(=O)cc(OCC(=O)N2CCN(Cc3ccc4c(c3)OCO4)CC2)c2ccccc21	1	67*	-34	34	x
COc1cc(/C=C/[N+](=O)[O-])ccc1OC(=O)c1cccnc1	8.0*	-4	31	-31	x
COC1/C=C/C=C(\C)Cc2cc(O)c(Cl)c(c2)N(C)C(=O)CC(OC(=O)C(C)C)C2(C)OC2C(C)C2CC1(O)NC(=O)O2 (stereo unspecified)	x	64*	15	-15	44
CCS(=O)(=O)Nc1cccc(C(=C2CCCCC2)c2cnc[nH]2)c1	-1	69*	-1	1	-5
COc1cc(C2c3cc4c(cc3CC3COC(=O)C32)OCO4)cc(OC)c1OC (stereo unspecified)	x	87*	-18	18	x
O=C1NC(=O)C2(CCCc3ccc(N(CCCl)CCCl)cc32)N1 (stereo unspecified)	x	8	-2	2	12
CCOc1ccccc1-n1c(O)c(C=NCCCn2ccnc2)c(=O)[nH]c1=O	-1	-3	5	-5	14
CC(=O)OC(C)(C)/C=C/C(=O)[C@](C)(O)C1[C@H](O)C[C@@]2(C)C3CC=C4C(C[C@H](O)C(=O)C4(C)C)[C@]3(C)C(=O)C[C@]12C (stereo partly specified)	21*	x	6	-6	x
Cc1ccc(CN2Cc3ccc(Br)cc3-n3nncc3C2)cc1	x	10	x	x	x
O=P(Nc1ccccc1)(Oc1ccccc1)Oc1ccccc1	0	0	-3	3	-29
COc1cc(/C=C2\C[C@H]3[C@@H]4CC=C5C[C@@H](N6CCCC6)CC[C@]5(C)[C@H]4CC[C@]3(C)[C@H]2O)cc(OC)c1OC	x	7	-33	33	9
Brc1ccc2[nH]cc(C=NN3CCCCCC3)c2c1	x	7	-33	33	-1
COC(=O)C1=C(c2ccc(OC(F)(F)F)cc2)C[C@@H]2CC[C@H]1N2C(=O)N1CCC(O)CC1	0	-3	26	-26	-13
OCC1CN1C1CCCCC1 (stereo unspecified)	x	16	15	-15	-26
CC(C)c1ccc(-n2c(O)c(C=NC(CCS(C)=O)C(=O)O)c(=O)[nH]c2=S)cc1 (stereo unspecified)	1	1	21	-21	-10
c1ccc2c(c1)Sc1ccccc1N2CC1CN2CCC1CC2 (stereo unspecified)	1	53*	12	-12	-18
O=C(N/N=C/c1c(O)n(Cc2ccccc2)c(=O)[nH]c1=O)c1ccncc1	0	2	x	x	1
CC(C)(C)c1ccc(O)c(N=Cc2c(O)ccc3ccccc23)c1	0	-18	-113	113*	6
CC1Oc2cc3c(-c4c(O)cc(O)c5c(O)c6c(cc45)OC(C)C(C)C6=O)c(O)cc(O)c3c(O)c2C(=O)C1C (stereo unspecified)	-1	-7	-80	80*	x
Cc1ccccc1-n1c(O)c(/C=N/NC(=O)c2ccccc2O)c(=O)[nH]c1=S	-4	2	-109	109*	6
SMILES	Bfl-1 A1 inh	Vif inh	SR-BI uptake up	SR-BI HDL uptake	H9c2 TAG inh	others
COC(=O)C(O)(c1ccc(N=Cc2ccccc2O)c(C)c1)C(F)(F)F (stereo unspecified)	0	-1	-11	11	x
Cc1ccccc1N1CCN(C2CCCN(C(=O)COc3ccccc3)C2)CC1 (stereo unspecified)	0	-2	-47	47	4
CC(=O)c1ccc2c(c1)C1C(Cl)C(Sc3ccccc3[N+](=O)[O-])CC1C(c1ccccc1)N2 (stereo unspecified)	-2	x	-35	35	20
CC1CCC(C(C)C)C(OC(=O)Cn2c(COc3ccccc3)[n+](C)c3ccccc32)C1 (stereo unspecified)	1	-5	x	x	104*
CC1=CC(C)CC(C)OC(=O)CC(c2ccc(O)cc2)NC(=O)C(Cc2c(Br)[nH]c3ccccc23)N(C)C(=O)C(C)NC(=O)C(C)C1 (stereo unspecified)	x	5	39	-39	98*
O=c1c2ccccc2nc(CNCc2ccco2)n1-c1ccc(F)cc1	0	2	16	-16	x
COC1C(O)C(C)OC(OC2C(Oc3cccc4c(O)c5c(=O)oc6ccc(C)c7c(=O)oc(c34)c5c67)OC(C)C(O)C2O)C1O (stereo unspecified)	x	51*	-4	4	49
Oc1ccc(CC2(N3CCCC3)CCCCC2)cc1	-2	11	9	-9	5
Oc1ccc(C(=C(Cl)Cl)c2ccc(O)cc2)cc1	1	x	x	x	x
COc1ccc(Oc2cc(NC(=O)c3nn(C)cc3[N+](=O)[O-])cc([N+](=O)[O-])c2)cc1	13*	19	-24	24	x
CCCCn1c(=O)c(C(=O)NCc2ccccc2Cl)c(O)c2ccccc21	0	-3	-30	30	x
C=C1C(C)C2C(Cc3ccccc3)NC(=O)C23C(OC(C)=O)C=CC(C)(O)CC(C)CC=CC3C1O (stereo unspecified)	x	-6	14	-14	98*
COc1ccc(NC(=O)C2C3CCC(O3)C2C(=O)O)c(OC)c1 (stereo unspecified)	0	4	-10	10	x	DiI quencher=-8%
O=[N+]([O-])c1ccc(N(CCO)CCO)c2c1no[n+]2[O-]	x	61*	x	x	77
FC(F)(F)c1ccc(NC2=NCCCS2)cc1	-1	0	x	x	x
O=C(N/N=C/c1c(O)n(-c2ccccc2)c(=S)[nH]c1=O)c1ccccc1	0	-2	-61	61	-9
COC(=O)c1cn(C(=O)c2cccc3ccccc23)c2ccccc12	1	-24	-73	73*	15	DiI quencher=-2%
